Many of the other results were omitted from the sample, so hits are more common in it than they were.
TbMetRS inhib: Trypanosoma brucei MetRS inhibition; 360,000 compounds, 0.4% hits; inhibition, % at 11.9 µM; purified T. brucei MetRS, ATP depletion, Kinase-Glo luminescence; AID 624268;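 active = inhibition above a per-plate cutoff of the control wells' mean inhibition plus 3 SD, cut at about 5.5% in these data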;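 note: 0% = DMSO wells median and 100% = median of wells with control inhibitor compound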
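Material – parasite MetRS enzyme · Medium – HEPES-MgCl2-KCl buffer plus DTT, spermine, BSA, pyrophosphatase · Reagent – ATP, methionine and E. coli bulk tRNA substrates · Times – 15 min enzyme-compound preincubation, 2 h reaction, 10 min detection, 25 °C · Measured by – luminescence of leftover ATP · Evaluation – percent inhibition relative to median high and low control wells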
CHOP inhibitor: CHOP inhibition in unfolded protein response | CHO-K1 CHOP-promoter luciferase, tunicamycin-induced, 15-18 h | inhibition, % at 10 µM | 220,000 compounds, 3.8% hits | AID 2732;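 active = compounds that reduced the stress-induced luciferase reporter signal by more than about 70% of percent inhibition, limit read from the data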;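 note: 0% = tunicamycin plus vehicle and 100% = wells without tunicamycin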
CHOP UPR activ: apoptotic UPR (CHOP) activation. CHO-CHOP luciferase reporter, luminescence; percent of tunicamycin response over DMSO baseline. 330,000 compounds, 0.34% hits. activation, % at 10 µM;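 active = at 10 µM dose, activation of 40% or more, normalized to positive control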;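 note: 100% = tunicamycin at 10 µg/mL and 0% = DMSO alone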
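System: CHO-CHOP luciferase reporter cell line | Buffer or medium: F12 medium containing 10% fetal bovine serum | Doses: One dose, 10 µM in 0.5% DMSO | Times: 6 h compound exposure at 37 °C after overnight seeding | Signal: Luciferase luminescence | Read-out: % activation vs tunicamycin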
UPR XBP1 act: adaptive UPR (XBP1) activation; CHO-XBP1 luciferase reporter, IRE1-XBP1 UPR activation, luminescence; percent of tunicamycin response, DMSO as zero; activation, % at 20 µM; 330,000 compounds, 0.33% hits; AID 463104;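 active = versus positive control, 20 µM dose yields 30% or more activation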;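 note: 100% = tunicamycin at 10 µg/mL and 0% = DMSO only wells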
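incubation = overnight seeding at 37 °C, 6 h compound treatment at 37 °C | assay system = CHO-XBP1 cells stably carrying IRE1-XBP1-driven luciferase reporter | input = 1000 cells per well | detection = luciferase luminescence | dosing = single point, 20 µM final compound, 1% DMSO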
V-ATPase pHluor: yeast V-ATPase proton transport regulation by pHLuorin | response, % at 10 µM | 350,000 compounds, 0.37% hits | S. cerevisiae, pHLuorin cytosolic pH fluorescence; in the data active = response mostly above about 7.3%, no sharp cut-off; inactive = mostly below about 5.4%; note: actives read high
CHOP UPR conf: apoptotic UPR (CHOP) activation, confirmed | shares compounds with CHOP UPR activ | 1,000 compounds, 64% hits | CHO-CHOP cells, CHOP-luciferase reporter luminescence; percent of tunicamycin response, DMSO as zero | AID 463112 | activation, % at 10 µM; in the data active = activation above about 33%;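 note: 0% = DMSO wells and 100% = tunicamycin 10 µg/mL wells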
The depositor's hits bear a star; . = no result given.

SMILES	TbMetRS inhib	CHOP inhibitor	CHOP UPR activ	UPR XBP1 act	V-ATPase pHluor	CHOP UPR conf
CS(=O)(=O)c1nc(-c2ccccc2)cc(-c2ccccc2)c1C#N	0	5	68*	10	-3	47*
N#C/C(=C\c1ccc(N2CCOCC2)c([N+](=O)[O-])c1)c1nc2ccccc2[nH]1	0	53	2	6	-3	.
O=c1c(Cl)c(N2CCC3(CC2)OCCO3)cnn1C12CC3CC(CC(C3)C1)C2	-1	-4	1	1	-1	.
Cn1c(N)c(NC(=S)NC2CCCCC2)c(=O)n(C)c1=O	0	.	.	.	2	.
Cc1cccc(NC(=O)c2ccc(S(=O)(=O)N(C)C)cc2)c1	0	-13	2	3	-1	.
O=C(Nc1scc(-c2ccc(Br)cc2)c1C(=O)O)c1ccccc1F	0	.	56*	5	-2	5
NC(=S)N/N=C/c1c(O)ccc2ccccc12	-1	22	-1	-5	-3	.
O=C(C=C=Nc1ccccc1)C(=O)N=C=Cc1ccccc1	1	96*	225*	1	-1	135*
O=C(/C=C/c1ccc(O)c(O)c1)c1ccc(S(=O)(=O)N2CCCCCC2)cc1	1	10	90*	24	-4	23
C/C(=N\NC(=O)c1cccc(Br)c1)c1ccccn1	0	.	535*	7	5	449*
COc1cc(C(=O)Oc2c(CN3CCOCC3)cc(Cl)c3cccnc23)cc(OC)c1OC	0	29	62*	24	3	56*
O=[N+]([O-])c1cc(-c2nnc(C34CC5CC(CC(C5)C3)C4)o2)cc([N+](=O)[O-])c1	-1	20	137*	8	5	20
N#Cc1c(N)c(C(=O)c2ccccc2)n2c1CCC2	-1	15	54*	1	-3	4
CC(C)(C)C(=O)Nc1cccc(-c2nc3ccccc3[nH]2)c1	0	10	3	5	-1	.
O=C(CN(C(=O)CCC(=O)Nc1nccs1)c1ccc2c(c1)OCO2)NCc1ccccc1	-1	.	-1	-3	4	.
COc1cc(NC(=O)CCC(=O)N2CCN(S(=O)(=O)c3ccc(C)cc3)CC2)cc(OC)c1	0	.	.	.	-1	.
Oc1ccc(Cl)c(CN2CCN(c3ncc(Cc4ccccc4)cn3)CC2)c1	-1	.	.	.	.	.
COC(=O)c1cn(-c2ccc(Cl)cc2)c(=O)c2ccccc12	0	52	0	0	-2	.
Oc1ccc(Nc2nc(-c3ccc4ccccc4c3)cs2)cc1	0	.	63*	17	0	30
CCN(CC)S(=O)(=O)c1cccc(C(=O)Nc2cc(C)on2)c1	-1	.	4	1	-4	.
COc1ccccc1NC(=O)Nc1nnc(-c2ccco2)s1	.	4	1	0	.	.
COc1cccc(C(=O)OCC(=O)Nc2cc(C)c(C)cc2[N+](=O)[O-])c1	-1	18	-2	1	-3	.
C/C(=N/NC(=O)c1ccc(C(C)(C)C)cc1)c1ccccn1	-1	.	556*	0	0	372*
C/C(=N\NC(=O)c1ccccc1OCc1ccc(F)cc1)c1ccccn1	0	.	109*	18	1	99*
O=C(O)c1ccccc1NC(=O)C(Cc1ccccc1)N1C(=O)c2ccccc2C1=O (stereo not drawn)	0	.	0	-4	0	.
SMILES	TbMetRS inhib	CHOP inhibitor	CHOP UPR activ	UPR XBP1 act	V-ATPase pHluor	CHOP UPR conf
CC(=O)C(C(c1ccccc1)N1CCCc2ccccc21)N1CCOCC1 (stereo not drawn)	0	.	.	.	0	.
Cc1[nH]c2ccccc2c1CN1CCN(c2ccccn2)CC1	0	-32	50*	25	-1	8
COCCN(C(=O)CCSc1ccc(F)cc1)c1c(N)n(Cc2ccccc2)c(=O)[nH]c1=O	0	.	0	-3	8	.
CN(C)S(=O)(=O)c1cccc(NC(=O)CSc2cccc3cccnc23)c1	0	.	162*	-5	3	246*
Oc1ccc(/C=N/N2CCN(C3c4ccccc4-c4ccccc43)CC2)cc1O	0	91*	102*	12	0	53*
O=C(CC1Sc2ccccc2NC1=O)NNc1cc(Cl)ccc1Cl (stereo not drawn)	0	.	.	.	-3	.
COc1ccc(-c2nc3ccccc3[nH]2)cc1	-6	.	-4	-5	-1	.

Source: PubChem
